In ChEMBL document CHEMBL4052618, “Design, synthesis, SAR discussion, in vitro and in vivo evaluation of novel selective EGFR modulator to inhibit L858R/T790M double mutants” (Eur J Med Chem, 2017):

How the values were obtained:
[1] = target: Testis-specific serine/threonine-protein kinase 1 (Homo sapiens) (UniProt Q9BXA7); experiment: Inhibition of STK22D (unknown origin) at 1 uM relative to control
[2] = target: Cyclin-dependent kinase 5/CDK5 activator 1 (Homo sapiens) (UniProt Q00535+Q15078); experiment: Inhibition of CDK5/p35 (unknown origin) at 1 uM relative to control; assay type: protein-complex assay
[3] = Intrinsic clearance in rat hepatocytes assessed per million cells; assay type: ADME, cell-based, Hepatocyte
[4] = target: Tyrosine-protein kinase JAK3 (Homo sapiens) (UniProt P52333); experiment: Inhibition of JAK3 (unknown origin) at 1 uM relative to control
[5] = target: Activated CDC42 kinase 1 (Homo sapiens) (UniProt Q07912); experiment: Inhibition of TNK2 (unknown origin) at 1 uM relative to control
[6] = target: Tyrosine-protein kinase Fes/Fps (Homo sapiens) (UniProt P07332); experiment: Inhibition of FES (FPS) (unknown origin) at 1 uM relative to control
[7] = target: Cytoplasmic tyrosine-protein kinase BMX (Homo sapiens) (UniProt P51813); experiment: Inhibition of BMX (unknown origin) at 1 uM relative to control
[8] = target: Receptor tyrosine-protein kinase erbB-4 (Homo sapiens) (UniProt Q15303); experiment: Inhibition of ERBB4 (HER4) (unknown origin) at 1 uM relative to control
[9] = target: Non-receptor tyrosine-protein kinase TYK2 (Homo sapiens) (UniProt P29597); experiment: Inhibition of TYK2 (unknown origin) at 1 uM relative to control
[10] = target: Dual specificity protein kinase CLK1 (Homo sapiens) (UniProt P49759); experiment: Inhibition of CLK1 (unknown origin) at 1 uM relative to control
[11] = target: BDNF/NT-3 growth factors receptor (Homo sapiens) (UniProt Q16620); experiment: Inhibition of NTRK2 (unknown origin) at 1 uM relative to control
[12] = Half life in human hepatocytes; assay type: ADME, cell-based, Hepatocyte
[13] = target: Epidermal growth factor receptor (Homo sapiens, UniProt P00533); experiment: Inhibition of human recombinant cytoplasmic GST-tagged EGFR (668 to 1210 residues) expressed in baculovirus using TK-substrate-biotin preincubated for 15 mins followed by substrate addition measured after 60 mins by FRET-based Z'-Lyte assay; details: read-out: IC50
[14] = target: Tyrosine-protein kinase SYK (Homo sapiens) (UniProt P43405); experiment: Inhibition of SYK (unknown origin) at 1 uM relative to control
[15] = system: NCI-H1975; experiment: In vivo anti tumor activity against human NCI-H1975 cells xenografted in nude C.B-17 SCID mouse model assessed as tumor volume at 5 mg/kg, ig for 18 days measured twice a week (reference value: 948.05 mm3); assay type: functional
[16] = system: NCI-H1975; experiment: Antiproliferative activity against human NCI-H1975 cells harboring EGFR L858R/T790M double mutant; assay type: functional, cell-based
In short: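 A431 was grown in EMEM with 10% FBS; HCC827 and NCI-H1975 were grown in RPMI-1640 with 10% FBS. Cell viability experiments were repeated at least three times.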

[17] = system: NCI-H1975; experiment: In vivo anti tumor activity against human NCI-H1975 cells xenografted in nude C.B-17 SCID mouse model assessed as tumor growth inhibition at 10 mg/kg, ig for 18 days measured twice a week relative to control; assay type: functional; details: NCI-H1975, po, 432 h, read-out: TGI
In short: (§1)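 H1975 s.c. xenografts (5 × 10^6 cells) were grown in C.B-17 SCID mice and randomized at 100-150 mm3 (n = 9). Mice were dosed intragastrically once daily for 18 days against a PBS control. TGI% = (TWcontrol − TWtreatment)/TWcontrol × 100, where TW is the mean tumor weight on day 18.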

[18] = target: Fibroblast growth factor receptor 1 (Homo sapiens) (UniProt P11362); experiment: Inhibition of FGFR1 (unknown origin) at 1 uM relative to control
[19] = Half life in human liver microsomes; assay type: ADME, microsome
[20] = target: Serine/threonine-protein kinase Chk1 (Homo sapiens) (UniProt O14757); experiment: Inhibition of CHEK1 (unknown origin) at 1 uM relative to control
[21] = target: Ephrin type-B receptor 2 (Homo sapiens) (UniProt P29323); experiment: Inhibition of EPHB2 (unknown origin) at 1 uM relative to control
[22] = target: Tyrosine-protein kinase Tec (Homo sapiens) (UniProt P42680); experiment: Inhibition of TEC (unknown origin) at 1 uM relative to control
[23] = target: Tyrosine-protein kinase ITK/TSK (Homo sapiens) (UniProt Q08881); experiment: Inhibition of ITK (unknown origin) at 1 uM relative to control
[24] = target: Serine/threonine-protein kinase Chk2 (Homo sapiens) (UniProt O96017); experiment: Inhibition of CHEK2 (CHK2) (unknown origin) at 1 uM relative to control
[25] = system: NCI-H1975; experiment: In vivo anti tumor activity against human NCI-H1975 cells xenografted in nude C.B-17 SCID mouse model assessed as tumor growth inhibition at 20 mg/kg, ig for 18 days measured twice a week relative to control; assay type: functional; details: NCI-H1975, po, 432 h, read-out: TGI; in short: as §1
[26] = target: Focal adhesion kinase 1 (Homo sapiens) (UniProt Q05397); experiment: Inhibition of PTK2 (unknown origin) at 1 uM relative to control
[27] = target: cAMP-dependent protein kinase catalytic subunit alpha (Homo sapiens) (UniProt P17612); experiment: Inhibition of PRKACA (unknown origin) at 1 uM relative to control
[28] = target: Protein kinase C beta type (Homo sapiens) (UniProt P05771); experiment: Inhibition of PRKCB1 (unknown origin) at 1 uM relative to control
[29] = target: Serine/threonine-protein kinase Sgk1 (Homo sapiens) (UniProt O00141); experiment: Inhibition of SGK (unknown origin) at 1 uM relative to control
[30] = target: Tyrosine-protein kinase Blk (Homo sapiens) (UniProt P51451); experiment: Inhibition of BLK (unknown origin) at 1 uM relative to control
[31] = target: Tyrosine-protein kinase Fyn (Homo sapiens) (UniProt P06241); experiment: Inhibition of FYN (unknown origin) at 1 uM relative to control
[32] = target: Inhibitor of nuclear factor kappa-B kinase subunit alpha (Homo sapiens) (UniProt O15111); experiment: Inhibition of CHUK (unknown origin) at 1 uM relative to control
[33] = Half life in dog liver microsomes; assay type: ADME, Canis lupus familiaris, microsome
[34] = Intrinsic clearance in mouse liver microsomes; assay type: ADME, microsome; details: read-out: CLH
[35] = Tmax in Sprague-Dawley rat at 10 mg/kg, po administered via gavage by LC-MS/MS analysis; assay type: ADME, organism-based; details: in vivo
In short: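 Male Sprague-Dawley rats (200-240 g) received 1 mg/kg by tail-vein injection in 2% DMSO, 20% PEG400 and 78% buffered saline, or 10 mg/kg by oral gavage in 0.5% methylcellulose. Orbital sinus blood was drawn into heparinized tubes at 2, 5, 15 and 30 min and at 1, 2, 4, 8, 12 and 24 h, then centrifuged. Plasma was measured by LC/MS/MS in SRM mode, with non-compartmental analysis.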

[36] = target: Protein kinase C gamma type (Homo sapiens) (UniProt P05129); experiment: Inhibition of PRKCG (unknown origin) at 1 uM relative to control

Chain of Serine/threonine-protein kinase Chk2 (Homo sapiens) (O96017 whole entry): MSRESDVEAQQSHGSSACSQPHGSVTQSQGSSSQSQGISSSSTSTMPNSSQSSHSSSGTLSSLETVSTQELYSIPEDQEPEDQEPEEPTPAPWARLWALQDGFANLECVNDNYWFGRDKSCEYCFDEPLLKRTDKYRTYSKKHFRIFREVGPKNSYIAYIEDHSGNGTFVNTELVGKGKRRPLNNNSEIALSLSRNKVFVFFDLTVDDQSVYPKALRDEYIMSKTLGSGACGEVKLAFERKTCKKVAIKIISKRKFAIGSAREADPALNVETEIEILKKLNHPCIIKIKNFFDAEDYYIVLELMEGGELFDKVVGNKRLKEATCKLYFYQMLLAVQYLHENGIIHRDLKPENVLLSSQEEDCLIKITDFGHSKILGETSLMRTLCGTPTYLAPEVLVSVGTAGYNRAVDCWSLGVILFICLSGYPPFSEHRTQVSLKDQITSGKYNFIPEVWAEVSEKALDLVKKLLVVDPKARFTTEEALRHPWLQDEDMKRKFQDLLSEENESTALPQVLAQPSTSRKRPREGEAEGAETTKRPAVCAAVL
Chain of Cytoplasmic tyrosine-protein kinase BMX (Homo sapiens) (P51813 whole entry): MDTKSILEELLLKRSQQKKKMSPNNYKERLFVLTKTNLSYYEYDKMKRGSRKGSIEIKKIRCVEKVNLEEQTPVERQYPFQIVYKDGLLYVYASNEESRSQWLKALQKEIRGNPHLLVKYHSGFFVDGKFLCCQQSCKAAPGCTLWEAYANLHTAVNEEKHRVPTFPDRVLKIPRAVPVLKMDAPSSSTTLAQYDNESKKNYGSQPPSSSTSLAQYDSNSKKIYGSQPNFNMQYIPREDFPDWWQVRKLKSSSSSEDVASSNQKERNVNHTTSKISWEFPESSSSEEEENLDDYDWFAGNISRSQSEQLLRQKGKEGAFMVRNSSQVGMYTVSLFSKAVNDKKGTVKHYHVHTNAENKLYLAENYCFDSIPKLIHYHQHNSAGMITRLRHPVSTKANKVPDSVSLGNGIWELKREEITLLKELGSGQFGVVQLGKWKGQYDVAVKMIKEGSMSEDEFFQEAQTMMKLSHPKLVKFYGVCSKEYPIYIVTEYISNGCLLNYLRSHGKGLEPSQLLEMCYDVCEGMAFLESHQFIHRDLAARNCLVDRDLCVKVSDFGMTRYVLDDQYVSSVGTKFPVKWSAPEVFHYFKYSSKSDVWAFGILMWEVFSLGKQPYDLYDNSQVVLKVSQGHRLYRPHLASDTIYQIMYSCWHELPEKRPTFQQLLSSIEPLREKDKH
Chain of Tyrosine-protein kinase Fyn (Homo sapiens) (P06241 2-537 limits assumed): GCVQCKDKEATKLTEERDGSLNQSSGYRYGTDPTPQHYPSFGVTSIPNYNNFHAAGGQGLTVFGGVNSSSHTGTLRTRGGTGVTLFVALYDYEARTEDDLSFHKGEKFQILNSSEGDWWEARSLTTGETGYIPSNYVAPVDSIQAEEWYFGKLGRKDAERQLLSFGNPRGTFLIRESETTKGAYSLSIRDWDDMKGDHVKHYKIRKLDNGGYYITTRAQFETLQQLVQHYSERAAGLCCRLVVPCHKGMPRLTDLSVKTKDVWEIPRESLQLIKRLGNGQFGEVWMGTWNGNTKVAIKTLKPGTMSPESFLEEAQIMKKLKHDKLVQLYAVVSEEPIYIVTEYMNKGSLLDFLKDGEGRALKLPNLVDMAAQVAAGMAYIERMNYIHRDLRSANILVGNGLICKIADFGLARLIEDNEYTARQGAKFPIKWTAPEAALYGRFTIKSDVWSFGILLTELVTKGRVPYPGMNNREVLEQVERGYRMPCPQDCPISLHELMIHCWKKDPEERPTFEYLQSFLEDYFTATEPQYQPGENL
Chain of Focal adhesion kinase 1 (Homo sapiens) (Q05397 2-1052 limits assumed): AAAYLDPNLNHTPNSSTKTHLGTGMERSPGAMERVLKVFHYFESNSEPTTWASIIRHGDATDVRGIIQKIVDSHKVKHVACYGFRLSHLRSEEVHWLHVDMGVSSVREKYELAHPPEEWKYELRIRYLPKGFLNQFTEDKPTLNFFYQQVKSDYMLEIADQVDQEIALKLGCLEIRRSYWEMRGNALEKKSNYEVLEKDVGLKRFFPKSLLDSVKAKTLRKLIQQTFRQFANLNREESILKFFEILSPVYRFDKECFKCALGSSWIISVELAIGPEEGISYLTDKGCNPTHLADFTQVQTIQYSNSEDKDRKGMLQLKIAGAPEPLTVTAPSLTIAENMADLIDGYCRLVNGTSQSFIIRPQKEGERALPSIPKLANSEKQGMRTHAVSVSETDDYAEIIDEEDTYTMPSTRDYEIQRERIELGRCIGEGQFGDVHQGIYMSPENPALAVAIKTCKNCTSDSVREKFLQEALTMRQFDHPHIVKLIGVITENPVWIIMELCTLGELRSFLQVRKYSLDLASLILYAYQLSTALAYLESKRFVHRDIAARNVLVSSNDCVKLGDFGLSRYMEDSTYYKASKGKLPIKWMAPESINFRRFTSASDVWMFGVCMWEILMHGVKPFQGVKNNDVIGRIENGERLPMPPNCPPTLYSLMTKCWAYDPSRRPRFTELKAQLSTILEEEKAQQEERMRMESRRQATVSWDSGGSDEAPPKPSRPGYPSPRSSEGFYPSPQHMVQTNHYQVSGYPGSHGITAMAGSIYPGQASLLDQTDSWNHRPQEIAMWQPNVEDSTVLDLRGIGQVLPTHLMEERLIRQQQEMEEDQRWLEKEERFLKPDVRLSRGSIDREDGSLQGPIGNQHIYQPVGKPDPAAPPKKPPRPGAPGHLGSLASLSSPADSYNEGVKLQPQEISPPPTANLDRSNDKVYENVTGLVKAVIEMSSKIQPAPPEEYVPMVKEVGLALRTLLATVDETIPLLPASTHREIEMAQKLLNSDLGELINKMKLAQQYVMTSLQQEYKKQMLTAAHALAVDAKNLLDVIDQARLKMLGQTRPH
Chain of Testis-specific serine/threonine-protein kinase 1 (Homo sapiens) (Q9BXA7 whole entry): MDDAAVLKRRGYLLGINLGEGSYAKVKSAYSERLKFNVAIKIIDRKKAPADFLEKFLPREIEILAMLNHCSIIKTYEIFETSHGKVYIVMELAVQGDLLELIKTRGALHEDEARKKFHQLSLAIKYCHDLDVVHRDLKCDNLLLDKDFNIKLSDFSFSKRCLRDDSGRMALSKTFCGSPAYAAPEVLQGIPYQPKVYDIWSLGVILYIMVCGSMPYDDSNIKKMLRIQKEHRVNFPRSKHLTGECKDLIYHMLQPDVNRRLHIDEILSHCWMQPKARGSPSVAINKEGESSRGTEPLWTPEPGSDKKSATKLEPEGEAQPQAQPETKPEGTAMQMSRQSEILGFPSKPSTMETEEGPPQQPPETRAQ
Chain of Serine/threonine-protein kinase Sgk1 (Homo sapiens) (O00141 whole entry): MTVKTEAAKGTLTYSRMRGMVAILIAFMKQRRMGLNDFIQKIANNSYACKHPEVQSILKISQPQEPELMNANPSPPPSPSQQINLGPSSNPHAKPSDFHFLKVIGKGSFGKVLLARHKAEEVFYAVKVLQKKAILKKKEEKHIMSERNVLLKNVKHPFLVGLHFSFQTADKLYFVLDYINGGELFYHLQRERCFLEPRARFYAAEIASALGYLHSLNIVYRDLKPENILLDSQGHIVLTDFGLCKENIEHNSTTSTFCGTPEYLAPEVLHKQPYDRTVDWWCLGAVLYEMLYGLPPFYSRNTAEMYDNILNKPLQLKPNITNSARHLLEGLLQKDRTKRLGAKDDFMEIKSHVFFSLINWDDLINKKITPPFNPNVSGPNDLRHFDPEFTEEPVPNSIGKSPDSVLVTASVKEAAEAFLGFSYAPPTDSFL
Chain of Fibroblast growth factor receptor 1 (Homo sapiens) (P11362 22-822 limits assumed): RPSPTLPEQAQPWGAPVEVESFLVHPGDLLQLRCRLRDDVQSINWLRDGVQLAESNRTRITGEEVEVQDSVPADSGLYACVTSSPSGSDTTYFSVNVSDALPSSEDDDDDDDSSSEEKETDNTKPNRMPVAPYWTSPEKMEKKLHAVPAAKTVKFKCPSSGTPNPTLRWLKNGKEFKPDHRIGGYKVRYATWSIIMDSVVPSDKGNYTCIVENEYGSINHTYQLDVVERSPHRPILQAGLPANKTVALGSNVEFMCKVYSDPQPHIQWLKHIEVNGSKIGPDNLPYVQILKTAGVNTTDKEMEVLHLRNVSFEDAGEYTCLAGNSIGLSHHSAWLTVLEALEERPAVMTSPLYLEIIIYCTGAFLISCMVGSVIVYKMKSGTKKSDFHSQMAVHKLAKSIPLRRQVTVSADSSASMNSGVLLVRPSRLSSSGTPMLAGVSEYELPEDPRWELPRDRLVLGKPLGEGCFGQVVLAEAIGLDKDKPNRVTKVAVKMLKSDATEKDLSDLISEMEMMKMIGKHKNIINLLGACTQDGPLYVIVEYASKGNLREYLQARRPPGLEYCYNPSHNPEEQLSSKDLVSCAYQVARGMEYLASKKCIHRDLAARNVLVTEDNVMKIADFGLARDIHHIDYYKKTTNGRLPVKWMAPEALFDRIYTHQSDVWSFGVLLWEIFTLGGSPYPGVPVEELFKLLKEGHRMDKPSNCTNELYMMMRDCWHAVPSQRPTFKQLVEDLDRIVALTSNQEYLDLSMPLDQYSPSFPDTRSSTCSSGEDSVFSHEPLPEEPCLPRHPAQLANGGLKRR
Chain of Tyrosine-protein kinase Tec (Homo sapiens) (P42680 whole entry): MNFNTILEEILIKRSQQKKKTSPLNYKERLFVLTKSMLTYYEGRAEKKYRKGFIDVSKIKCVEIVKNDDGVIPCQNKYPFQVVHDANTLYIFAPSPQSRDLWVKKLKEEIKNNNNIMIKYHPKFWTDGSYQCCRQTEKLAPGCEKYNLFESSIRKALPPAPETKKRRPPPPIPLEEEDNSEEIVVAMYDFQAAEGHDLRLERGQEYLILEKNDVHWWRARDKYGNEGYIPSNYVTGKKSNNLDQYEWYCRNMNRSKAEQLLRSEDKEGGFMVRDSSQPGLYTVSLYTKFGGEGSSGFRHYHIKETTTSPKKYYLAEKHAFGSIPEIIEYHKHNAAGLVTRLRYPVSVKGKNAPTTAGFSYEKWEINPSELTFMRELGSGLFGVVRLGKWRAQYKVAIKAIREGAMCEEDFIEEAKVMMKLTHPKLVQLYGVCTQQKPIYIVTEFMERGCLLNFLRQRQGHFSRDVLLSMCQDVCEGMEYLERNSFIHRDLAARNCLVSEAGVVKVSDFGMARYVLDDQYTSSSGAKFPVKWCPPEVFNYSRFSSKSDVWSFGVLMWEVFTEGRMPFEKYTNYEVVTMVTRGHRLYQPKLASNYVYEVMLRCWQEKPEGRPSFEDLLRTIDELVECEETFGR

In the case of C=CC(=O)Nc1cc(Nc2nccc(-c3cn4c5c(cccc35)CCC4)n2)c(OC)cc1N(C)CCN(C)C, the inhibition [1] is reported as 72%, the inhibition [2] is reported as 1% and the CLH [3] is reported as 21 µL/min/10^6 cells. The inhibition [4] was 89%, the inhibition [5] was 75% and the inhibition [6] was 42%. The inhibition [7] was 80%, the inhibition [8] was 78% and the inhibition [9] was 14%. For the same molecule, the inhibition [10] was 20%, the inhibition [11] was -1% and the half-life [12] was 139 min. For the same molecule, the IC50 [13] was 21.6 nM, the inhibition [14] was 4% and the Activity [15] was 527.78 mm3. It also gave an IC50 [16] of 103 nM, an inhibition in vivo at 10 mg/kg [17] of 83.5% and an inhibition [18] of 7%. It also gave a half-life [19] greater than 180 min, an inhibition [20] of -6% and an inhibition [21] of 6%. It also gave an inhibition [22] of 52%, an inhibition [23] of 66% and an inhibition [24] of -2%. For the same molecule, the inhibition in vivo at 20 mg/kg [25] was 96.3%, the inhibition [26] was 73% and the inhibition [27] was 2%. For the same molecule, the inhibition [28] was 2%, the inhibition [29] was 10% and the inhibition [30] was 85%. It also gave an inhibition [31] of 7%, an inhibition [32] of 14% and a half-life [33] of 31.5 min. The CLint scaled [34] was 457 mL/min/kg, the Tmax [35] was 3.3 h and the inhibition [36] was -2%.
